≈ marks a conversion by molar mass, not a printed value. Calls of active or inactive are those of the source. The calls are words filed in the database; no cut-off is given here.
Key:
Acinetobacter baumannii = assay: Antibacterial activity against Acinetobacter baumanii ATCC 19606 after 18 to 22 hrs in absence of colistin by broth microdilution method; type: functional; details: ATCC 19606 = CIP 70.34 = JCM 6841
Outline: (§1)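 Broth microdilution per CLSI guidelines. Gram-negatives grown in TSB. Each strain tested alone and again with colistin at ¼ × MIC to permeabilize the outer membrane. Plates incubated at 37 °C for 18–22 h. MIC read as the lowest concentration showing no visible growth.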

Escherichia coli [1] = assay: Antibacterial activity against Escherichia coli O157:H7 ATCC 35150 after 18 to 22 hrs in absence of colistin by broth microdilution method; type: functional
Escherichia coli [2] = assay: Antibacterial activity against Escherichia coli 1411 harboring delta-acrAB after 18 to 22 hrs in absence of colistin by broth microdilution method; type: functional
Klebsiella pneumoniae = assay: Antibacterial activity against Klebsiella pneumoniae BAA-1706 after 18 to 22 hrs in presence of 1/4 times MIC colistin by broth microdilution method; type: functional; outline: as §1
Enterococcus faecium [3] = assay: Antibacterial activity against vancomycin-resistant Enterococcus faecium clinical isolates after 18 to 22 hrs by broth microdilution method; type: functional
Outline: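 CLSI broth microdilution against panels of enterococcal isolates. E. faecalis grown in TSB, E. faecium in BHI, 37 °C for 18–22 h. MIC is the lowest concentration without visible growth. MIC50 is the value inhibiting 50% of isolates in each group.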

Enterococcus faecium [4] = assay: Bactericidal activity against vancomycin-resistant Enterococcus faecium ATCC 700221 at 4 times MIC after 2 hrs by time-kill assay; type: functional
Outline: (§2)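 Late-log cells diluted to ~5 × 10^6 CFU/mL and exposed in triplicate to 4 × MIC, in TSB (E. faecalis HM-201) or BHI (E. faecium ATCC 700221) at 37 °C. Sampled at 0, 2, 4, 6, 8, 10, 12 and 24 h, diluted serially in PBS and plated on TSA or BHI agar. CFU/mL counted after 18–22 h. DMSO served as negative control.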

Enterococcus faecium [5] = assay: Bactericidal activity against vancomycin-resistant Enterococcus faecium ATCC 700221 assessed as bacterial regrowth at 4 times MIC after 22 hrs by time-kill assay; type: functional; outline: as §2
Bacillus subtilis [6] = assay: Antibacterial activity against Bacillus subtilis assessed as cell lysis at 5 times MIC after 30 mins by sytox green staining-based deconvolution microscopic analysis; type: functional
Outline: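 B. subtilis grown in LB at 37 °C to OD600 ~0.2 and treated, with or without MSM for osmotic stabilization, for 30 min or 2 h. Stained with FM 4-64 (1 μg/mL), DAPI (1 μg/mL) and SYTOX Green (1 μg/mL) to score permeability. Examined by deconvolution and phase-contrast microscopy.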

Bacillus subtilis [7] = assay: Antibacterial activity against Bacillus subtilis assessed as misshapen cells at 5 times MIC after 2 hrs in presence of methylsulfonyl methane by phase contrast microscopic analysis; type: functional
Outline: (§3)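 B. subtilis grown in LB at 37 °C to OD600 ~0.2, then treated at 5 × MIC with MSM for osmotic stabilisation. At 2 h, stained with FM 4-64 (1 μg/mL), DAPI (1 μg/mL) and SYTOX Green (1 μg/mL). Imaged by deconvolution fluorescence and phase contrast microscopy.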

Bacillus subtilis [8] = assay: Antibacterial activity against Bacillus subtilis assessed as pool of membranes at 5 times MIC after 2 hrs in presence of methylsulfonyl methane by phase contrast microscopic analysis; type: functional; outline: as §3
Enterococcus faecalis [9] = assay: Inhibition of UPPP-mediated peptidoglycan biosynthesis in Enterococcus faecalis NR-31975 assessed as accumulation of UDP-N-acetylmuramyl-pentapeptide at 10 times MIC after 30 mins by HPLC-MS analysis
Outline: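 Pellets boiled 30 min. UDP-N-acetylmuramyl-pentapeptide measured by HPLC-TOF MS on a phenyl column, 5–20% acetonitrile/0.1% formic acid gradient, positive ESI.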

[10] = Inhibition of Escherichia coli UPPS using IPP and FPP as substrate preincubated for 30 mins followed by substrate addition measured after 20 mins by malachite green phosphate assay
Outline: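 Purified E. coli UPPS preincubated 30 min at room temperature with inhibitor (200 to 0.2 μM) in 100 mM HEPES, 50 mM NaCl, 0.5 mM MgCl2, 0.02% DDM, pH 7.5. Then 10 μM IPP and FPP added with 0.375 U/mL inorganic phosphatase. Phosphate read by malachite green at 620 nm. IC50 from dose-response curves.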

[11] = Induction of proton motive force collapse in Escherichia coli inverted membrane vesicle in presence of ATP-driven PMF generation system by ACMA-based fluorescence assay; type: functional, cell membranes
Outline: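 E. coli inverted membrane vesicles (0.1 mg/mL membrane protein) with 2 μM ACMA and 0.5 mM ATP or succinate, in 10 mM HEPES-KOH, 5 mM MgSO4, 100 mM KCl, pH 7.5. Proton gradient followed by ACMA fluorescence (ex 410/em 480 nm). EC50 taken from dose-response curves. CCCP used as reference uncoupler.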

Enterococcus faecalis [12] = assay: Potentiation of gentamicin-induced antibacterial activity against Enterococcus faecalis ATCC 51299 assessed as gentamicin MIC preincubated for 30 mins followed by gentamicin addition measured after 18 to 21 hrs; type: functional
Outline: (§4)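 Enterococcal suspensions at 5×10^5 CFU/mL preincubated with compound at ½ × MIC for 30 min at room temperature.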

Enterococcus faecium [13] = assay: Potentiation of vancomycin-induced antibacterial activity against Enterococcus faecium ATCC 700221 assessed as fold reduction in vancomycin MIC preincubated for 30 mins followed by vancomycin addition measured after 18 to 21 hrs; type: functional
Outline: (§5)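 VRE suspensions at 5×10^5 CFU/mL preincubated with compound at ½ × MIC for 30 min at room temperature. […] Fold reduction calculated as vancomycin MIC alone over MIC in combination.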

Enterococcus faecalis [14] = assay: Potentiation of vancomycin-induced antibacterial activity against Enterococcus faecalis HM-201 assessed as fold reduction in vancomycin MIC preincubated for 30 mins followed by vancomycin addition measured after 18 to 21 hrs; type: functional; outline: as §5
Enterococcus faecalis [15] = assay: Potentiation of vancomycin-induced antibacterial activity against Enterococcus faecalis HM-934 assessed as fold reduction in vancomycin MIC preincubated for 30 mins followed by vancomycin addition measured after 18 to 21 hrs; type: functional; outline: as §5
Enterococcus faecium [16] = assay: Potentiation of gentamicin-induced antibacterial activity against Enterococcus faecium ATCC 700221 assessed as gentamicin MIC preincubated for 30 mins followed by gentamicin addition measured after 18 to 21 hrs; type: functional; outline: as §4
Enterococcus faecalis [17] = assay: Synergistic antimicrobial activity against Enterococcus faecalis ATCC 51299 after 20 hrs in presence of ampicillin by checkerboard assay; type: functional
Outline: (§6)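 Checkerboard in TSB with a starting inoculum of 1×10^5 CFU/mL. Compound and antibiotic diluted from 2× or 4× MIC along perpendicular axes. Incubated 20 h at 37 °C. ΣFIC calculated: ≤0.5 synergy, >0.5 to <2 additive, 2–4 indifference, >4 antagonism.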

Enterococcus faecalis [18] = assay: Synergistic antimicrobial activity against Enterococcus faecalis ATCC 51299 after 20 hrs in presence of doxycycline by checkerboard assay; type: functional; outline: as §6
Caenorhabditis elegans = assay: Toxicity in Caenorhabditis elegans AU37 assessed as worm survival at 20 ug/ml after 24 hrs by microscopic analysis; details: caenorhabditis elegans, 24 h
Outline: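 Adult C. elegans AU37, 15–20 per well, exposed in triplicate to 10 or 20 μg/mL, with sterile water as negative control. Viability checked by microscopy. Result reported as percent viable worms after 24 h exposure.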

CCCCc1ccc(-c2nc(C)c(/C(C)=N/NC(=N)N)s2)cc1
MIC (Acinetobacter baumannii): 8 µg/mL (≈ 24.3 µM)
MIC (Escherichia coli [1]): 16 µg/mL (≈ 48.6 µM)
MIC (Escherichia coli [2]): 4 µg/mL (≈ 12.1 µM)
MIC (Klebsiella pneumoniae): 1 µg/mL
MIC50 (Enterococcus faecium [3]): 2 µg/mL (≈ 6.07 µM)
Activity (Enterococcus faecium [4]): Active
Activity (Enterococcus faecium [5]): Active
Activity (Bacillus subtilis [6]): 95%
Activity (Bacillus subtilis [7]): Active
Activity (Bacillus subtilis [8]): Active
inhibition (Enterococcus faecalis [9]): Active
IC50 [10]: 19 µM
EC50 [11]: 12 µM
Activity (Enterococcus faecalis [12]): inactive
fold change (FC) (Enterococcus faecium [13]): 256
Activity (Enterococcus faecalis [14]): inactive
Activity (Enterococcus faecalis [15]): inactive
Activity (Enterococcus faecium [16]): inactive
fractional inhibitory concentration index (FICI) (Enterococcus faecalis [17]): 3
fractional inhibitory concentration index (FICI) (Enterococcus faecalis [18]): 2
Activity (Caenorhabditis elegans): Non-Toxic
